Test results taken from ChEMBL document CHEMBL3414429, “3,4-diaminobenzoic acid derivatives as inhibitors of the oxytocinase subfamily of M1 aminopeptidases with immune-regulating properties” (J Med Chem, 2015).
Values belong to the compound of their own block, whether it stands above or below them. The source made the active and inactive calls. No cut-off for these calls is given here.

Tests used:
[1] = target: Leucyl-cystinyl aminopeptidase (Homo sapiens, UniProt Q9UIQ6); assay: Inhibition of human recombinant IRAP expressed in baculovirus infected cabbage looper ovary Hi5 cells using L-leucine-7-amido-4-methyl coumarin as substrate up to 100 uM after 5 to 10 mins by fluorescence assay; conditions: BTI-TN-5B1-4
Chain of Leucyl-cystinyl aminopeptidase (Q9UIQ6 whole entry): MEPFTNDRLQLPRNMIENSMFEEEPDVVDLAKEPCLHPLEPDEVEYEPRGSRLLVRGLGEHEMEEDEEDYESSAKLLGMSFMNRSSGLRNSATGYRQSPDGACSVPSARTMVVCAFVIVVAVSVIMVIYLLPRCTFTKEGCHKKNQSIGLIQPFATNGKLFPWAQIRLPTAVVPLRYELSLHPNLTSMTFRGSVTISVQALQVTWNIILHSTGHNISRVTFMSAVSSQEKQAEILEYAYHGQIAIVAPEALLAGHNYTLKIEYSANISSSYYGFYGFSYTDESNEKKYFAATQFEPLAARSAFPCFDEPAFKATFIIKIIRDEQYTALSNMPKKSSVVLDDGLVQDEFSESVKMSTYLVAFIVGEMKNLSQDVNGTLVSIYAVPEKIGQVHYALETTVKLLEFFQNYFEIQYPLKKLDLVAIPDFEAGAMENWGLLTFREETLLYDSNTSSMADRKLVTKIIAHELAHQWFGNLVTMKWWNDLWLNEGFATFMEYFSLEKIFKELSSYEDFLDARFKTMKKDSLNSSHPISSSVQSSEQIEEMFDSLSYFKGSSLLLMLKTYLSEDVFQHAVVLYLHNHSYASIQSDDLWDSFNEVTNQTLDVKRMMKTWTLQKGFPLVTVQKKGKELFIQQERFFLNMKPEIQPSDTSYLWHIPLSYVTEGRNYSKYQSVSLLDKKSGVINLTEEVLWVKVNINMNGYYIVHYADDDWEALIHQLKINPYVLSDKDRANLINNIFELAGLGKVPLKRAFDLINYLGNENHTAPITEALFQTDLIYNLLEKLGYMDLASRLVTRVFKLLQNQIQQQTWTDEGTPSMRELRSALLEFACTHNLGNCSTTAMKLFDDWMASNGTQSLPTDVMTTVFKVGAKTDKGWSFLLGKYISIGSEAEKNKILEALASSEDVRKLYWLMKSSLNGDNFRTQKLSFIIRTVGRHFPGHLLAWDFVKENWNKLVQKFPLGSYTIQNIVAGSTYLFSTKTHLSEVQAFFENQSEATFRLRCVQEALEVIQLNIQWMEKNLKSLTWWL
Method in brief: (§1)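 Recombinant human enzymes made in baculovirus-infected Hi5 cells, kept in 10 mM HEPES pH 7, 100 mM NaCl, 10% glycerol. ERAP1 30 nM, ERAP2 6 nM or IRAP 6 nM with 50 μM substrate (L-AMC for ERAP1 and IRAP, R-AMC for ERAP2) and varied inhibitor. Fluorescence rise followed at ex 380/em 460; IC50 from fit of activity against inhibitor concentration.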

[2] = target: T1, Endoplasmic reticulum aminopeptidase 1 (Homo sapiens, UniProt Q9NZ08); assay: Inhibition of human recombinant ERAP1 expressed in baculovirus infected […] using L-leucine-7-amido-4-methyl coumarin as substrate up to 100 uM after 5 to 10 mins by fluorescence assay; method in brief: as §1
T1 sequence (Q9NZ08 whole entry): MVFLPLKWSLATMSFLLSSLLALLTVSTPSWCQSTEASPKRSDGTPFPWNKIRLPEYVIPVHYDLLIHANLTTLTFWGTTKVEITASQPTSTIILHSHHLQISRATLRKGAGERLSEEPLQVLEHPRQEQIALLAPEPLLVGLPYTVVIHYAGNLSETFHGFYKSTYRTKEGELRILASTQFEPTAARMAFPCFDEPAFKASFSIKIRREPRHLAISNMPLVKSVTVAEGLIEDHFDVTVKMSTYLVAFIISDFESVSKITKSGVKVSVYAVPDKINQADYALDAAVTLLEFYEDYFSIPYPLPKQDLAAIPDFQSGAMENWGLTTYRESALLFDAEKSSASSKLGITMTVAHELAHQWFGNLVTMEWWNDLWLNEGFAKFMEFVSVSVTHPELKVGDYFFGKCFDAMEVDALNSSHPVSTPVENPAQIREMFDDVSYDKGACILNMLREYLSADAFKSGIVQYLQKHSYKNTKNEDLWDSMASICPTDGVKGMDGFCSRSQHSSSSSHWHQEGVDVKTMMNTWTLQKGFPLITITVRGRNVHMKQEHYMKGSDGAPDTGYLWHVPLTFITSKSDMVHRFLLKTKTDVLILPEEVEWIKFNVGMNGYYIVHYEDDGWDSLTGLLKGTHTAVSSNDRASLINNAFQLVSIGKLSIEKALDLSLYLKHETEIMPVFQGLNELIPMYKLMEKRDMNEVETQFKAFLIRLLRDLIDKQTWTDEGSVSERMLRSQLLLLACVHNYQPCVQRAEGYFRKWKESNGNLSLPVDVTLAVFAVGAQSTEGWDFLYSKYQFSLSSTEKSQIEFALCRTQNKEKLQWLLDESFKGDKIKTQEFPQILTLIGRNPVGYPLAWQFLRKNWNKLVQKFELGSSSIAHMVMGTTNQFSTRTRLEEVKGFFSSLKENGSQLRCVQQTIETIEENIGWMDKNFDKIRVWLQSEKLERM

[3] = target: T2, Endoplasmic reticulum aminopeptidase 2 (Homo sapiens, UniProt Q6P179); assay: Inhibition of human recombinant ERAP2 expressed in baculovirus infected cabbage looper ovary Hi5 cells using L-arginyl-7-amido-4-methyl coumarin as substrate after 5 to 10 mins by fluorescence assay; set-up: species or system Female gonad, BTI-TN-5B1-4
T2 sequence (Q6P179 whole entry): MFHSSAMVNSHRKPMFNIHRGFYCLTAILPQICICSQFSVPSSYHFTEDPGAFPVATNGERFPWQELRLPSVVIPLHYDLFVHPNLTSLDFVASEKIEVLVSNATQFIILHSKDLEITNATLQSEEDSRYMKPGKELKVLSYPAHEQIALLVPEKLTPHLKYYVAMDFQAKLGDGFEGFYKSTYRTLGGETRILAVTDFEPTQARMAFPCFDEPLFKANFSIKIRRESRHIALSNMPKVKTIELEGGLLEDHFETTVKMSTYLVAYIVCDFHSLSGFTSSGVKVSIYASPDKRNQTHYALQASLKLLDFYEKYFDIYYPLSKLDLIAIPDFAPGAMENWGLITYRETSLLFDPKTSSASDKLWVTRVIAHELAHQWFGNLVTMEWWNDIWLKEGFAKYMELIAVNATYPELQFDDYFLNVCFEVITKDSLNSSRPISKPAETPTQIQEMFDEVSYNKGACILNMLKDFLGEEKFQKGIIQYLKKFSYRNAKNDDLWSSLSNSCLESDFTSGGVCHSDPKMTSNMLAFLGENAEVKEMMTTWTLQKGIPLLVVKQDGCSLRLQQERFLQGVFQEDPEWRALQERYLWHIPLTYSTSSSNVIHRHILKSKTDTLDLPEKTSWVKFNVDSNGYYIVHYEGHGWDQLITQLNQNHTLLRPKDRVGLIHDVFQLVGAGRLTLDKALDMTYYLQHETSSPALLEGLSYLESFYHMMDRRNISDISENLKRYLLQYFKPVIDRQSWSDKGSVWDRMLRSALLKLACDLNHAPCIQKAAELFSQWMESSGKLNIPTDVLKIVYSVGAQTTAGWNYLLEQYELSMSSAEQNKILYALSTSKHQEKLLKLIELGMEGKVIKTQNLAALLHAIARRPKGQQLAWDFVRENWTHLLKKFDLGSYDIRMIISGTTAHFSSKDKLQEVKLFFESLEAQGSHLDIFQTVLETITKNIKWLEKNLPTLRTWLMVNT

[4] = target: T1, Endoplasmic reticulum aminopeptidase 1; assay: Inhibition of human recombinant ERAP1 expressed in baculovirus infected Sf9 cells using L-leucine-7-amido-4-methyl coumarin as substrate after 5 to 10 mins by fluorescence assay
[5] = target: T2, Endoplasmic reticulum aminopeptidase 2; assay: Inhibition of human recombinant ERAP2 expressed in baculovirus infected cabbage looper ovary Hi5 cells using L-arginyl-7-amido-4-methyl coumarin as substrate up to 100 uM after 5 to 10 mins by fluorescence assay; conditions: BTI-TN-5B1-4; method in brief: as §1

inhibition [1]: inactive
inhibition [2]: inactive
IC50 [3]: > 100 µM
Structure (SMILES): COC(=O)c1ccc(NC(=O)[C@@H](N)CC(C)C)c(N)c1

inhibition [2]: inactive
Structure (SMILES): COC(=O)c1ccc(N)c(NC(=O)[C@@H](N)CCCNC(=N)N)c1

inhibition [2]: inactive
Structure (SMILES): COC(=O)c1ccc(NC(=O)[C@@H](N)CCCNC(=N)N)c(N)c1

inhibition [2]: inactive
IC50 [3]: > 100 µM
Structure (SMILES): COC(=O)c1ccc(N)c(NC(=O)[C@@H](N)Cc2ccc(O)cc2)c1

IC50 [4]: > 100 µM
Structure (SMILES): CCCC[C@H](N)C(=O)Nc1ccc(C(=O)N[C@H](C(=O)OCc2ccccc2)C(C)C)cc1N

inhibition [2]: inactive
IC50 [3]: > 100 µM
Structure (SMILES): CC(C)[C@H](NC(=O)c1ccc(NC(=O)[C@@H](N)CCc2ccccc2)c(N)c1)C(=O)O

inhibition [2]: inactive
IC50 [3]: > 100 µM
Structure (SMILES): N=C(N)NCCC[C@H](N)C(=O)Nc1cc(C(=O)O)ccc1N

inhibition [2]: inactive
Structure (SMILES): CCCC[C@H](N)C(=O)Nc1ccc(C(=O)N[C@@H](CCCCN)C(=O)OC)cc1N

inhibition [2]: inactive
Structure (SMILES): COC(=O)[C@H](CCCCN)NC(=O)c1ccc(NC(=O)[C@@H](N)CCCNC(=N)N)c(N)c1

IC50 [4]: > 100 µM
Structure (SMILES): CCCC[C@H](N)C(=O)Nc1cc(C(=O)OC)ccc1N

inhibition [2]: inactive
Structure (SMILES): CCCC[C@H](N)C(=O)Nc1ccc(C(=O)OC)cc1N

inhibition [2]: inactive
Structure (SMILES): COC(=O)c1ccc(NC(=O)[C@@H](N)Cc2ccc(O)cc2)c(N)c1

inhibition [1]: inactive
inhibition [2]: inactive
inhibition [5]: inactive
Structure (SMILES): COC(=O)c1ccc(N)c(NC(=O)[C@@H](N)CC(C)C)c1

inhibition [1]: inactive
inhibition [2]: inactive
Structure (SMILES): COC(=O)[C@H](CCCCN)NC(=O)c1ccc(N)c(NC(=O)[C@@H](N)CC(C)C)c1

IC50 [4]: > 100 µM
inhibition [5]: inactive
Structure (SMILES): COC(=O)[C@H](CCCCN)NC(=O)c1ccc(N)c(N)c1

IC50 [4]: > 100 µM
inhibition [5]: inactive
Structure (SMILES): COC(=O)c1ccc(N)c(NC(=O)[C@@H](N)CCc2ccc(O)cc2)c1

IC50 [4]: > 100 µM
Structure (SMILES): COC(=O)c1ccc(NC(=O)[C@@H](N)CCc2ccccc2)c(N)c1

inhibition [2]: inactive
Structure (SMILES): CC(C)[C@H](NC(=O)c1ccc(N)c(NC(=O)[C@@H](N)CCCNC(=N)N)c1)C(=O)O

IC50 [4]: > 100 µM
Structure (SMILES): CCCC[C@H](N)C(=O)Nc1cc(C(=O)N[C@@H](Cc2ccc(O)cc2)C(=O)OC)ccc1N

inhibition [2]: inactive
inhibition [5]: inactive
Structure (SMILES): COC(=O)c1ccc(NC(=O)[C@@H](N)Cc2ccc(OCc3ccccc3)cc2)c(N)c1

inhibition [1]: inactive
inhibition [2]: inactive
inhibition [5]: inactive
Structure (SMILES): CC(C)C[C@H](N)C(=O)Nc1cc(C(=O)O)ccc1N

Second part, the compound before the results:

Structure (SMILES): Nc1cc(C(=O)N[C@@H](Cc2c[nH]c3ccccc23)C(=O)OCc2ccccc2)ccc1NC(=O)[C@@H](N)CCc1ccc(OCc2ccccc2)cc1
inhibition [2]: inactive

Structure (SMILES): COC(=O)[C@H](CCCCN)NC(=O)c1ccc(N)c(NC(=O)[C@@H](N)COCc2ccccc2)c1
inhibition [1]: inactive
inhibition [2]: inactive
inhibition [5]: inactive

Structure (SMILES): COC(=O)[C@H](CCCCN)NC(=O)c1ccc(N)c(NC(=O)[C@@H](N)CCc2ccc(O)cc2)c1
IC50 [4]: > 100 µM

Structure (SMILES): Nc1ccc(C(=O)N[C@@H](Cc2c[nH]c3ccccc23)C(=O)O)cc1NC(=O)[C@@H](N)CCc1ccc(O)cc1
IC50 [3]: > 100 µM

Structure (SMILES): COC(=O)[C@H](Cc1ccc(O)cc1)NC(=O)c1ccc(N)c(N)c1
inhibition [2]: inactive
inhibition [5]: inactive

Structure (SMILES): NCCCC[C@H](NC(=O)c1ccc(N)c(NC(=O)[C@@H](N)Cc2ccc(O)cc2)c1)C(=O)O
inhibition [2]: inactive

Structure (SMILES): Nc1ccc(C(=O)N[C@@H](Cc2c[nH]c3ccccc23)C(=O)OCc2ccccc2)cc1N
inhibition [2]: inactive
IC50 [3]: > 100 µM

Structure (SMILES): NCCCC[C@H](NC(=O)c1ccc(N)c(NC(=O)[C@@H](N)Cc2ccccc2)c1)C(=O)O
inhibition [2]: inactive

Structure (SMILES): Nc1ccc(C(=O)N[C@@H](Cc2c[nH]c3ccccc23)C(=O)OCc2ccccc2)cc1NC(=O)[C@@H](N)CCc1ccc(OCc2ccccc2)cc1
IC50 [4]: > 100 µM
IC50 [3]: > 100 µM

Structure (SMILES): Nc1ccc(C(=O)N[C@@H](Cc2c[nH]c3ccccc23)C(=O)O)cc1N
IC50 [4]: > 100 µM

Structure (SMILES): CC(C)[C@H](NC(=O)c1ccc(N)c(NC(=O)[C@@H](N)Cc2ccc(O)cc2)c1)C(=O)O
inhibition [2]: inactive
IC50 [3]: > 100 µM

Structure (SMILES): Nc1ccc(C(=O)O)cc1NC(=O)[C@@H](N)Cc1ccc(O)cc1
IC50 [4]: > 100 µM

Structure (SMILES): Nc1ccc(C(=O)N[C@@H](Cc2c[nH]c3ccccc23)C(=O)O)cc1NC(=O)[C@@H](N)Cc1ccc(O)cc1
IC50 [3]: 40 µM

Structure (SMILES): COC(=O)[C@H](CCCNC(=N)N)NC(=O)c1ccc(N)c(N)c1
inhibition [5]: inactive

Structure (SMILES): COC(=O)c1ccc(N)c(NC(=O)[C@@H](N)Cc2ccc(OCc3ccccc3)cc2)c1
inhibition [2]: inactive
inhibition [5]: inactive

Structure (SMILES): COC(=O)c1ccc(N)c(NC(=O)[C@@H](N)CCc2ccc(OCc3ccccc3)cc2)c1
inhibition [2]: inactive
inhibition [5]: inactive

Structure (SMILES): COC(=O)[C@H](CCCCN)NC(=O)c1ccc(NC(=O)[C@@H](N)CCc2ccccc2)c(N)c1
inhibition [2]: inactive
inhibition [5]: inactive

Structure (SMILES): COC(=O)[C@H](CCCCN)NC(=O)c1ccc(N)c(NC(=O)[C@@H](N)CCCNC(=N)N)c1
inhibition [1]: inactive

Structure (SMILES): COC(=O)[C@H](CCCCN)NC(=O)c1ccc(NC(=O)[C@@H](N)Cc2ccc(O)cc2)c(N)c1
IC50 [4]: > 100 µM
IC50 [3]: > 100 µM

Structure (SMILES): COC(=O)[C@H](Cc1ccc(O)cc1)NC(=O)c1ccc(N)c(NC(=O)[C@@H](N)Cc2ccc(O)cc2)c1
IC50 [4]: 110 µM

Structure (SMILES): CC(C)[C@H](NC(=O)c1ccc(NC(=O)[C@@H](N)CCc2ccccc2)c(N)c1)C(=O)OCc1ccccc1
inhibition [2]: inactive
IC50 [3]: > 100 µM

Structure (SMILES): Nc1ccc(C(=O)O)cc1NC(=O)[C@@H](N)Cc1ccc(OCc2ccccc2)cc1
inhibition [2]: inactive
inhibition [5]: inactive

Structure (SMILES): CC(C)[C@H](NC(=O)c1ccc(N)c(NC(=O)[C@@H](N)Cc2ccc(O)cc2)c1)C(=O)OCc1ccccc1
inhibition [2]: inactive

Structure (SMILES): COC(=O)[C@H](Cc1ccc(O)cc1)NC(=O)c1ccc(NC(=O)[C@@H](N)Cc2ccc(OCc3ccccc3)cc2)c(N)c1
inhibition [2]: inactive

Structure (SMILES): COC(=O)[C@@H](NC(=O)c1ccc(N)c(NC(=O)[C@@H](N)Cc2ccc(O)cc2)c1)[C@@H](C)O
IC50 [4]: > 100 µM

Structure (SMILES): COC(=O)[C@H](CCCN)NC(=O)c1ccc(N)c(NC(=O)[C@@H](N)CCc2ccccc2)c1
inhibition [1]: inactive
inhibition [2]: inactive
inhibition [5]: inactive

Structure (SMILES): COC(=O)[C@H](CCCCN)NC(=O)c1ccc(N)c(NC(=O)[C@@H](N)CCc2ccc(OCc3ccccc3)cc2)c1
IC50 [4]: > 100 µM
